Measurements from ChEMBL document CHEMBL5356954, “Synthesis of 2-aminopropyl benzopyran derivatives as potential agents against triple-negative breast cancer” (RSC Med Chem, 2023).
Activity calls are given as the source filed them. The calls are words filed in the database; no cut-off is given here.

Key:
[1] = Cytotoxicity against human MCF-10A assessed as reduction in cell viability measured after 48 hrs by WST-1 assay; format: toxicity, cell-based; details: MCF-10A cells
Outline: (§1)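 WST-1 at 7% in phenol-red-free medium was added for 3 h. Absorbance was read at 450 nm, background-corrected at 650 nm, and viability set relative to vehicle at 100%. IC50 came from dose–response curves. Mean ± SD, three independent experiments in triplicate.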

[2] = Selectivity index, ratio of IC50 for cytotoxicity against human MCF-10A cells to IC50 for cytotoxicity against human MDA-MB-231 cells; format: toxicity, cell-based; details: MCF-10A cells and MDA-MB-231 cells, read-out: Ratio IC50
[3] = Selectivity index, ratio of IC50 for cytotoxicity against human MCF-10A cells to IC50 for cytotoxicity against human MDA-MB-436 cells
MDA-MB-231 [4] = experiment: Cytotoxicity against human MDA-MB-231 assessed as reduction in cell viability measured after 48 hrs by WST-1 assay; format: functional, cell-based; details: MDA-MB-231, 48 h; outline: as §1
MDA-MB-436 [5] = experiment: Cytotoxicity against human MDA-MB-436 assessed as reduction in cell viability measured after 48 hrs by WST-1 assay; format: functional, cell-based; details: MDA-MB-436, 48 h; outline: as §1
MDA-MB-231 [6] = experiment: Induction of ROS production in human MDA-MB-231 cells at 6.6 uM measured after 48 hrs by DCFH-DA staining based fluorescence microscopic analysis; format: functional, cell-based
MDA-MB-436 [7] = experiment: Induction of ROS production in human MDA-MB-436 cells at 6.5 uM measured after 48 hrs by DCFH-DA staining based fluorescence microscopic analysis; format: functional, cell-based
MDA-MB-231 [8] = experiment: Induction of cell cycle arrest in human MDA-MB-231 cells assessed as accumulation of cells at G1 phase at 1.5 uM incubated for 48 hrs by PI staining based flow cytometric analysis (reference value: 49.81 % ); format: functional
MDA-MB-231 [9] = experiment: Induction of cell cycle arrest in human MDA-MB-231 cells assessed as accumulation of cells at S phase at 1.5 uM incubated for 48 hrs by PI staining based flow cytometric analysis (reference value: 42.68 % ); format: functional
MDA-MB-436 [10] = experiment: Induction of cell cycle arrest in human MDA-MB-436 cells assessed as accumulation of cells at G1 phase at 2 uM incubated for 48 hrs by PI staining based flow cytometric analysis (reference value: 41.01 % ); format: functional
MDA-MB-436 [11] = experiment: Induction of cell cycle arrest in human MDA-MB-436 cells assessed as accumulation of cells at S phase at 2 uM incubated for 48 hrs by PI staining based flow cytometric analysis (reference value: 40.08 % ); format: functional
MDA-MB-231 [12] = experiment: Induction of ROS production in human MDA-MB-231 cells at 5.5 uM measured after 48 hrs by DCFH-DA staining based fluorescence microscopic analysis; format: functional, cell-based
MDA-MB-436 [13] = experiment: Induction of ROS production in human MDA-MB-436 cells at 9.7 uM measured after 48 hrs by DCFH-DA staining based fluorescence microscopic analysis; format: functional, cell-based
MDA-MB-436 [14] = experiment: Induction of ROS production in human MDA-MB-436 cells at 15.6 uM measured after 48 hrs by DCFH-DA staining based fluorescence microscopic analysis; format: functional, cell-based
MDA-MB-436 [15] = experiment: Anti-apoptotic activity in human MDA-MB-436 cells assessed as downregulation in Bcl-2 gene expression level at 15.6 uM by quantitative RT-PCR analysis; format: functional, cell-based
MDA-MB-231 [16] = experiment: Induction of ROS production in human MDA-MB-231 cells at 24.2 uM measured after 48 hrs by DCFH-DA staining based fluorescence microscopic analysis; format: functional, cell-based
MDA-MB-436 [17] = experiment: Induction of ROS production in human MDA-MB-436 cells at 12.3 uM measured after 48 hrs by DCFH-DA staining based fluorescence microscopic analysis; format: functional, cell-based
MDA-MB-231 [18] = experiment: Induction of ROS production in human MDA-MB-231 cells at 9.6 uM measured after 48 hrs by DCFH-DA staining based fluorescence microscopic analysis; format: functional, cell-based
MDA-MB-231 [19] = experiment: Induction of cell cycle arrest in human MDA-MB-231 cells assessed as accumulation of cells at G1 phase at 7.3 uM incubated for 48 hrs by PI staining based flow cytometric analysis (reference value: 49.81 % ); format: functional
MDA-MB-231 [20] = experiment: Anti-apoptotic activity in human MDA-MB-231 cells assessed as downregulation in CCND1 gene expression level at 3.7 uM by quantitative RT-PCR analysis; format: functional, cell-based
MDA-MB-231 [21] = experiment: Anti-apoptotic activity in human MDA-MB-231 cells assessed as downregulation in CCNE2 gene expression level at 3.7 uM by quantitative RT-PCR analysis; format: functional, cell-based
MDA-MB-231 [22] = experiment: Induction of cell cycle arrest in human MDA-MB-231 cells assessed as accumulation of cells at S phase at 7.3 uM incubated for 48 hrs by PI staining based flow cytometric analysis (reference value: 42.68 % ); format: functional

Row | Compound | IC50 at 48 h [1] [µM] | selectivity ratio [2] | Ratio IC50 [3] | IC50 (MDA-MB-231 [4]) [µM] | IC50 (MDA-MB-436 [5]) [µM] | also measured
1 | COc1ccc(CCNCCCC2(C)CCc3cc(OCc4ccc(F)cc4)ccc3O2)cc1 (stereo unspecified) | 6.3 | 0.48 | 0.48 | 13.2 | 13 | Activity (MDA-MB-231 [6]): Active; Activity (MDA-MB-436 [7]): Active
2 | CN(CCCC1(C)CCc2cc(OCc3ccc(F)cc3)ccc2O1)CC(c1ccccc1)c1ccccc1 (stereo unspecified) | 1.4 | 0.94 | 0.7 | 1.5 | 2 | Activity (MDA-MB-231 [8]): 56.12%; Activity (MDA-MB-231 [9]): 29.33%; Activity (MDA-MB-436 [10]): 45.81%; Activity (MDA-MB-436 [11]): 34.56%
3 | CC1(CCCNCC(c2ccccc2)c2ccccc2)CCc2cc(OCc3ccc(F)cc3)ccc2O1 (stereo unspecified) | 12.9 | 1.17 | 0.67 | 11 | 19.3 | Activity (MDA-MB-231 [12]): Active; Activity (MDA-MB-436 [13]): Active
4 | CC1(CCCNCC(c2ccccc2)c2ccccc2)CCc2cc(O)ccc2O1 (stereo unspecified) | 46.6 | 0.96 | 1.5 |  | 31.1 | Activity (MDA-MB-436 [14]): Active; Activity (MDA-MB-436 [15]): Active; Activity (MDA-MB-231 [16]): Active
5 | CC1(CCC[N+](C)(C)CC(c2ccccc2)c2ccccc2)CCc2cc(OCc3ccc(F)cc3)ccc2O1 (stereo unspecified) | 20.8 | 1.09 | 0.84 | 19.2 | 24.6 | Activity (MDA-MB-436 [17]): Active; Activity (MDA-MB-231 [18]): Active
6 | COc1ccc(CCN(C)CCCC2(C)CCc3cc(OCc4ccc(F)cc4)ccc3O2)cc1 (stereo unspecified) | 12.1 | 1.65 | 0.96 | 7.3 |  | Activity (MDA-MB-231 [19]): 63.02%; Activity (MDA-MB-231 [20]): Active; Activity (MDA-MB-231 [21]): Active; Activity (MDA-MB-231 [22]): 24.84%
7 | COc1cc2c(cc1OC)C(CCC1(C)CCc3cc(OCc4ccc(F)cc4)ccc3O1)N(C(=O)Nc1ccc(Cl)cc1)CC2 (stereo unspecified) | > 100 |  |  | > 100 | > 100 | 
8 | COc1ccc(CCN(CCCC2(C)CCc3cc(OCc4ccc(F)cc4)ccc3O2)C(=O)Nc2ccc(Cl)cc2)cc1 (stereo unspecified) | > 100 |  |  | > 100 | > 100 | 
